Rpn11 block: Rpn11 (human) deubiquitinase inhibition; human 26S proteasome, Ub4-pepOG fluorescence polarization; 20S core pre-blocked with epoxomicin; calls only at 20 µM; O00487; 360,000 compounds, 0.59% hits; AID 588493;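 active = inhibition at 20 µM, scaled to each plate's controls, above about 33%, limit read from the data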
HNF4A DNA FP: change in binding of human HNF4 alpha to DNA. HNF4a-FITC DNA binding, fluorescence polarization, 1 h. activity change, % at 10 µM. 360,000 compounds, 0.3% hits. AID 1224865; in the data active = activity change above about 30%, passing the limit was not always enough
Target sequence (P41235 whole entry, looked up): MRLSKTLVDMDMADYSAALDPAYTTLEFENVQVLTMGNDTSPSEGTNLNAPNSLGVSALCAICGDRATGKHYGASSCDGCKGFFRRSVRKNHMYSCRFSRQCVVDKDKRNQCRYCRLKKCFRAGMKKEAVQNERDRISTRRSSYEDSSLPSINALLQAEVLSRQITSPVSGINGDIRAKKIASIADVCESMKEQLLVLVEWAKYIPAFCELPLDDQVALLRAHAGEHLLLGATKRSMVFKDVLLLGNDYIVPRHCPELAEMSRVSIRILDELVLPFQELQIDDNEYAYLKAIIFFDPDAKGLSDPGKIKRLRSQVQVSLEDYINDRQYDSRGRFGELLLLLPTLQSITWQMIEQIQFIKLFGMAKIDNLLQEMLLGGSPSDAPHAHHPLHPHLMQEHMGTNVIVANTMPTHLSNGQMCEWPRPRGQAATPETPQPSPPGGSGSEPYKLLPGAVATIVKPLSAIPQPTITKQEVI
TPT1 inhibitor: inhibitors of Candida albicans tRNA 2'-phosphotransferase TPT1; recombinant caTPT1, FP RNA substrate dephosphorylation; inhibition, % at 5 µM; 300,000 compounds, 0.81% hits; AID 1962;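 active = inhibition above the mean of all tested compounds plus 3 SD, set per screening campaign, cut at about 24% in these data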;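 also: plate controls were DMSO alone for no effect and ferristatin control at 100 nM for full effect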
PKA-R2B act: activates the human PKA-R2B holoenzyme complex | AID 504700 | activation, % at 11.4 µM | PKA-R2B holoenzyme dissociation, Cy5-IP20 fluorescence polarization; R2B truncated from residue 108, S112A mutant; 0% DMSO only, 100% 113 µM cGMP | 340,000 compounds, 0.079% hits | P22694+P31323;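 active = activation above a cutoff set at the mean over all compounds plus 3 SD, cut at about 18% in these data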;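 also: higher means more holoenzyme dissociation and a rise in polarization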
PKA-R1A activ: activators of PKA-R1A complex; P00514+P68181; PKA-R1A dissociation, Cy5-IP20 fluorescence polarization; scaled: DMSO 0%, 113 µM cGMP 100%; activation, % at 11.4 µM; 340,000 compounds, 0.083% hits; AID 504707;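 active = percent activation above the mean of all tested compounds plus 3 SD, cut at about 19% in these data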;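 also: higher means more PKAc released from R1A so a rise in polarization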
CSN deneddyl inh: CSN deneddylation inhibition. Q92905. AID 651999. inhibition, % at 12.5 µM. Purified CSN, SCF-Nedd8-OG deneddylation, fluorescence polarization. 360,000 compounds, 0.38% hits;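 active = pattern-corrected inhibition above about 35%, with an unprinted fluorescence ratio check between 0.5 and 1.5, limit read from the data, passing the limit was not always enough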;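 also: 0% = enzyme with substrate and 100% = substrate without enzyme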
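assay system = purified human Csn5 enzyme expressed in HEK293T cells | amount = 0.24 nM enzyme | buffer or medium = Tris/NaCl/DTT buffer, pH 7.5 | reagent = 10 nM SCFSkp2-Nedd8OG | compound = one concentration, 12.5 µM, 0.25% DMSO | times = 90 min reaction at room temperature | signal = FP | read-out basis = % inhibition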
caTPT1 confirm: confirmation of Candida albicans TPT1 inhibitors; shares compounds with TPT1 inhibitor; recombinant caTPT1, fluorescence polarization, RNase T1 coupled; inhibition, % at 5 µM; 2,400 compounds, 74% hits;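 active = inhibition above the primary screen limit, the mean inhibition of all tested compounds plus 3 SD, cut at about 25% in these data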
RNase T1 counter: blocks Aspergillus oryzae RNase T1, a TPT1 counter-screen. RNase T1 cleavage, fluorescence polarization, 1536-well. inhibition, % at 5 µM. shares compounds with TPT1 inhibitor. AID 2153. 2,400 compounds, 83% hits;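 active = inhibition above the solvent-only control well mean plus 3 SD, limit set per screening run, cut at about 23% in these data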;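 also: plate controls were DMSO wells with enzyme for no effect and wells without RNase T1 for full effect; inhibitors block cleavage so intact labeled substrate keeps polarization high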
Target sequence (P00651 whole entry, looked up): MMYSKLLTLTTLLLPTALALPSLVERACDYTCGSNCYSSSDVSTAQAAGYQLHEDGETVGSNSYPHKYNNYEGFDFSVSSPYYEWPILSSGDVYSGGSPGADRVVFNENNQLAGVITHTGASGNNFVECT
* = called active by the depositor; i = inactive; . = no result given; ! = not confirmed by another sample. Shown are actives, neighbours in structure and some others; about 1.6% of the full set was active somewhere.

SMILES	Rpn11 block	HNF4A DNA FP	TPT1 inhibitor	PKA-R2B act	PKA-R1A activ	CSN deneddyl inh	caTPT1 confirm	RNase T1 counter
COC(=O)CCCCC1SCC(NC(=O)c2ccccc2)C1Cl (stereo unspecified)	i	-9	-13	0	-1	-6	.	.
COc1cc(/C=C2\C(=O)NC(=O)N(c3ccc(C)cc3)C2=O)cc(OC)c1O	i	2	31*	-2	6	1	12	19
O=c1c2ccccc2nc(-c2ccccc2Cl)n1-c1ccc(O)cc1	i	5	-1	2	-6	7	.	.
CNS(=O)(=O)c1ccc(N=Cc2c(O)n(-c3cccc(C)c3)c(=O)[nH]c2=O)cc1	i	2	26*	5	3	17	14	24*
Cc1ccc(N2C(=O)NC(=O)C3(Cc4ccccc4N4CCN(c5ccccc5)CC43)C2=O)cc1 (stereo unspecified)	i	-6	20	-1	-7	3	.	.
O=c1[nH]c(=O)n(Cc2ccco2)c(O)c1C=NCCN1CCOCC1	i	9	25*	-12	-13	13	30*	42*
CCN(CC)c1ccc(N=Cc2c(O)n(-c3ccc(OC)cc3)c(=O)[nH]c2=O)cc1	i	6	56*	-14	-4	-37	-27	-17
Clc1cc(Cl)c(-c2cc(Cl)c(Cl)cc2Cl)cc1Cl	i	-2	.	-5	-1	-2	.	.
Cc1ccc(-n2c(O)c(C=Nc3ccc(S(=O)(=O)N(C)C)cc3)c(=O)[nH]c2=O)cc1	i	-4	26*	-8	8	9	9	14
CC1([N+](=O)[O-])COP(=O)(Nc2ccccc2F)OC1 (stereo unspecified)	i	-2	.	1	-6	-1	.	.
O=c1[nH]c(=O)n(-c2ccc(F)cc2)c(O)c1/C=C1\C=Nc2ccccc21	i	0	51*	-17	-7	8	70*	77*
CCN1C(=O)NC(=O)/C(=C\c2cn(CC(=O)N3CCCC3)c3ccccc23)C1=O	i	3	15	-10	0	1	.	.
N#Cc1ccccc1OCC(=O)N1CCN(CC(=O)Nc2ccc(F)cc2)CC1	i	2	.	-14	3	2	.	.
COc1ccc(-n2c(O)c(/C=C3\C=Nc4ccc(Br)cc43)c(=O)[nH]c2=O)c(OC)c1	i	0	39*	-4	-16	8	14	19
CC(C)(C)c1cc(C=C(C#N)C#N)cc(C(C)(C)C)c1O	i	12	61*	12	-7	9	82*	90*
CC1=CC(=C2C(=O)NC(=S)NC2=O)C=C(C(F)(F)F)N1CCc1ccccc1	.	.	1	.	.	.	.	.
CN=C(SCc1cc2c(cc1Cl)OCO2)c1c(O)n(C)c(=O)n(C)c1=O	i	-3	-2	5	4	6	.	.
O=C1N(CN2CCOCC2)c2ccccc2C1(O)c1c[nH]c2ccccc12 (stereo unspecified)	i	-2	2	0	-3	-3	.	.
Cc1cc(OCC(=O)N2CCC(C(=O)O)CC2)c2c3c(c(=O)oc2c1)CCCC3	i	5	-4	-7	-9	5	.	.
CCCCn1c(O)c(C(=O)/C=C/c2c[nH]c3ccccc23)c(=O)[nH]c1=O	.	150	121*	-11	-8	-76	178*	161*
Cc1cccc(C(=O)Nc2ccc3c(c2)CC2(C(=O)N(C)C(=O)N(C)C2=O)C2CCCN32)c1 (stereo unspecified)	i	16	26*	-11	-2	9	36*	49*
Cc1ccccc1N1C(=O)NC(=O)/C(=C\c2cc(Br)c(N3CCOCC3)o2)C1=O	.	135	96*	3	-6	103	141*	140*
CCNc1cc(N2CCNCC2)ccc1[N+](=O)[O-]	.	.	4	.	.	.	.	.
C/C(=N\N(C)c1ccccc1)c1c(O)[nH]c(=O)[nH]c1=O	i	4	-1	7	7	-3	.	.
S=P(NCCNP(=S)(N1CC1)N1CC1)(N1CC1)N1CC1	i	5	.	9	1	3	.	.
SMILES	Rpn11 block	HNF4A DNA FP	TPT1 inhibitor	PKA-R2B act	PKA-R1A activ	CSN deneddyl inh	caTPT1 confirm	RNase T1 counter
O=c1[nH]c(=O)n(-c2ccccc2F)c(O)c1/C=C1\C=Nc2ccccc21	i	1	56*	5	11	12	18	29*
CC12CN3CN(C1)CC(C)(C3)C2=NO	i	-2	-3	-10	7	0	.	.
Cc1cccc(-n2c(O)c(/C=C3/C(c4ccccc4)=Nc4ccccc43)c(=O)[nH]c2=O)c1	i	6	19	-3	-1	3	.	.
O=Cc1c(C(=O)O)n(Cc2ccc(Cl)cc2)c2ccccc12	.	81*	77*	-6	-6	60*	174*	161*
COc1ccccc1-n1c(-c2ccccc2Br)nc2ccccc2c1=O	i	3	0	-6	-9	3	.	.
Cc1ccccc1-n1c(O)c(/C=N/c2nccs2)c(=O)[nH]c1=O	i	3	28*!	-7	-3	-2	18	26*
O=C1NC(=O)N(c2cccc(Br)c2)C(=O)/C1=C/c1ccsc1	i	1	91*	-15	6	13	70*	72*
CS(=O)(=O)Nc1ccc(Cc2noc(-c3ccc4[nH]cc(CCN)c4c3)n2)cc1	.	.	-4	.	.	.	.	.
O=c1[nH]c(=S)n(-c2ccccc2F)c(O)c1C=Nc1ccc(N2CCOCC2)cc1	i	2	33*	-2	-1	1	47*	60*
Cc1cccc(N2C(=O)/C(=C/c3ccc(N4CCN(C)CC4)o3)C(=O)NC2=S)c1C	.	84*	83*	-6	-1	123	121*	121*
Cc1ccccc1N1C(=O)NC(=O)/C(=C/c2ccc(N3CCOCC3)o2)C1=O	.	108*	123*	-13	-10	132	136*	138*
O=C1NC(=O)N(c2ccc(Br)cc2)C(=O)/C1=C/c1ccsc1	i	5	30*	3	-1	13	14	20
COc1ccc(-n2c(O)c(C=NCCCn3ccnc3)c(=O)[nH]c2=O)cc1	i	-3	-2	-3	-15	5	.	.
C1=C(c2c[nH]c3ccccc23)CCNC1	.	.	80*	.	.	.	50*	58*
